Measurements from ChEMBL document CHEMBL5678814, “Novel Mps1 Kinase Inhibitors with Potent Antitumor Activity” (Mol Cancer Ther, 2016).
The source made the active and inactive calls. No cut-off for these calls is given here.

What was measured:
[1] = target: Mitogen-activated protein kinase kinase kinase kinase 1 (Homo sapiens, UniProt Q92918); assay: Binding affinity to HPK1 (unknown origin) assessed as dissociation constant
[2] = target: Mitogen-activated protein kinase 10 (Homo sapiens, UniProt P53779); assay: Binding affinity to JNK3 (unknown origin) assessed as dissociation constant
Sequence of Mitogen-activated protein kinase 10 (P53779 whole entry): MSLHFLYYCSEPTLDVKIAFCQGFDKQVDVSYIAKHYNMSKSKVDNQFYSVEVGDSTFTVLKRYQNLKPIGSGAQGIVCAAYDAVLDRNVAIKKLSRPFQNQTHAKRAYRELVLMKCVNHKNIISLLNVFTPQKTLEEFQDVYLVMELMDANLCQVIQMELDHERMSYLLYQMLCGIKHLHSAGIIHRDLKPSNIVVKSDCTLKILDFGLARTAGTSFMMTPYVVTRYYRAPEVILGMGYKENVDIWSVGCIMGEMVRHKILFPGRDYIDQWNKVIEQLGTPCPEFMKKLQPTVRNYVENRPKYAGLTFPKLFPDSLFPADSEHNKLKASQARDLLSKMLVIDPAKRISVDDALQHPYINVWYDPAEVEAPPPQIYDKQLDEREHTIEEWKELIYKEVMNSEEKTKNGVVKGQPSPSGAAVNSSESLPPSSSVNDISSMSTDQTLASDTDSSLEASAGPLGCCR

[3] = target: Mast/stem cell growth factor receptor Kit (Homo sapiens, UniProt P10721); assay: Binding affinity to KIT (unknown origin) assessed as dissociation constant
Sequence of Mast/stem cell growth factor receptor Kit (P10721 whole entry): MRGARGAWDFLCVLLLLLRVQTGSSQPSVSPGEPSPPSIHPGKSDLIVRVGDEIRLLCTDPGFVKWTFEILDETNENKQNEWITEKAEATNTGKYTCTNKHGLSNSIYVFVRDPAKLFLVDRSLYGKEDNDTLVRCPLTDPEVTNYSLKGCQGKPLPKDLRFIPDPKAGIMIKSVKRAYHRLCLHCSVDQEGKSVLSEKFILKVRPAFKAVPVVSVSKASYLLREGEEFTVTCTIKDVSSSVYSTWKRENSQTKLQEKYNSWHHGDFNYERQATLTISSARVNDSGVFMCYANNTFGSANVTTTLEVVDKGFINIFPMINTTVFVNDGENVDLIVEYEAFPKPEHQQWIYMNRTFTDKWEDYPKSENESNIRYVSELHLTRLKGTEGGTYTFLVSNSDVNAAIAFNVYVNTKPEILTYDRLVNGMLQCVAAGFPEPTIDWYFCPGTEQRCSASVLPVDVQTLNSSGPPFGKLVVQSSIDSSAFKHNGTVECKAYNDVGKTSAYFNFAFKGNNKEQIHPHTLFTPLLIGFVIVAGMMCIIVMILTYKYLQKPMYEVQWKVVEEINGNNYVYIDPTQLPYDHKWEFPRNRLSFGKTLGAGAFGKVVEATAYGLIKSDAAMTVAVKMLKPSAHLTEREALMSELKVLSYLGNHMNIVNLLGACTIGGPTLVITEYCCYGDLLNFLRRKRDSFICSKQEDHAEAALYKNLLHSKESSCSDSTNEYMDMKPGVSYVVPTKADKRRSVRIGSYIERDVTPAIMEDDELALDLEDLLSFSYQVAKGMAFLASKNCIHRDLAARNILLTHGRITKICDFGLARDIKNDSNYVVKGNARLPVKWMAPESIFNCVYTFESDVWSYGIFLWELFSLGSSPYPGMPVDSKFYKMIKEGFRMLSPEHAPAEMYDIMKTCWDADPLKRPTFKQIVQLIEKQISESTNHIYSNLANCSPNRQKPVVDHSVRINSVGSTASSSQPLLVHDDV

Misshapen-like kinase 1 = Misshapen-like kinase 1 (Homo sapiens, UniProt Q8N4C8); assay: Binding affinity to MINK (unknown origin) assessed as dissociation constant
Sequence of Misshapen-like kinase 1 (Q8N4C8 whole entry): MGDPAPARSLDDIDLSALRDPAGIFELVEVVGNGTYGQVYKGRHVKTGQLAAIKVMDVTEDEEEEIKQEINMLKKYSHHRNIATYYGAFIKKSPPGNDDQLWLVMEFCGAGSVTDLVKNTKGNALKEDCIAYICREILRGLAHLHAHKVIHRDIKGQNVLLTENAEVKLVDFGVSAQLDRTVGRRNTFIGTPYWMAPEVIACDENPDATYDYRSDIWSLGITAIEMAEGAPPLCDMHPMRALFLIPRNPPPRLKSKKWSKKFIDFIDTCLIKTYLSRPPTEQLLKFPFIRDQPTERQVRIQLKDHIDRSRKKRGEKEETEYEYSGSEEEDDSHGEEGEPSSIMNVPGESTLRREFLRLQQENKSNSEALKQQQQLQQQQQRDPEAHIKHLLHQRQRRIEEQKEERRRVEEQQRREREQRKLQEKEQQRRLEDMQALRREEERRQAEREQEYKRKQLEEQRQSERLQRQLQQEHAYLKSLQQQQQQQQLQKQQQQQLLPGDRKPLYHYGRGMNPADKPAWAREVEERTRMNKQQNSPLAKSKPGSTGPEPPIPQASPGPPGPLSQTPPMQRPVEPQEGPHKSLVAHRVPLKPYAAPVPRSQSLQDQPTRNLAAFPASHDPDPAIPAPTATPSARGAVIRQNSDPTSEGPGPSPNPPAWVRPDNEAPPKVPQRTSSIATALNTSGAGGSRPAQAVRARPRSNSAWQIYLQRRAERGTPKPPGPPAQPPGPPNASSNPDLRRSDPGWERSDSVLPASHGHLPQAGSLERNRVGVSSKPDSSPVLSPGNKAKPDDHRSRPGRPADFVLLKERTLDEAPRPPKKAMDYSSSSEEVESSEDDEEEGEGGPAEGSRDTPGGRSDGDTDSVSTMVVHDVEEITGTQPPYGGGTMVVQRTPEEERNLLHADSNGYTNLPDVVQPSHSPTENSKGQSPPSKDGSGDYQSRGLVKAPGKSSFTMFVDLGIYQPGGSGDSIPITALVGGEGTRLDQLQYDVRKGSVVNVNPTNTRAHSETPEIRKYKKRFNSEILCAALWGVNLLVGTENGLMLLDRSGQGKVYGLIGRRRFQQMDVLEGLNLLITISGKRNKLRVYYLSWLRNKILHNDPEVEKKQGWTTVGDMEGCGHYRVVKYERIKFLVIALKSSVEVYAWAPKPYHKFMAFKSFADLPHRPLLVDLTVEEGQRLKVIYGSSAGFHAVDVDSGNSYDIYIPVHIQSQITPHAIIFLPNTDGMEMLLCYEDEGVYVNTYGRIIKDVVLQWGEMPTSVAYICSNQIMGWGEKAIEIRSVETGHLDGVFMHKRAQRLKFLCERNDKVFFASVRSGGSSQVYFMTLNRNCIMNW

[4] = Antiproliferative activity against human JMSU-1 cells assessed as cell growth inhibition incubated for 96 hrs by MTS assay; format: functional, cell-based; settings: JMSU-1, 96 h
KU-19-19 = assay: Antiproliferative activity against human KU-19-19 cells assessed as cell growth inhibition incubated for 96 hrs by MTS assay; format: functional, cell-based; settings: KU-19-19, 96 h
HCC70 = assay: Antiproliferative activity against human HCC70 cells assessed as cell growth inhibition incubated for 96 hrs by MTS assay; format: functional, cell-based; settings: HCC70, 96 h
MDA-MB-231 = assay: Antiproliferative activity against human MDA-MB-231 cells assessed as cell growth inhibition incubated for 96 hrs by MTS assay; format: functional, cell-based; settings: MDA-MB-231, 96 h
NCI-H647 = assay: Antiproliferative activity against human NCI-H647 cells assessed as cell growth inhibition incubated for 96 hrs by MTS assay; format: functional, cell-based; settings: NCI-H647, 96 h
NCI-H526 = assay: Antiproliferative activity against human NCI-H526 cells assessed as cell growth inhibition incubated for 96 hrs by MTS assay; format: functional, cell-based; settings: NCI-H526, 96 h
SK-MES-1 = assay: Antiproliferative activity against human SK-MES-1 cells assessed as cell growth inhibition incubated for 96 hrs by MTS assay; format: functional, cell-based; settings: SK-MES-1, 96 h
LAPC4 = assay: Antiproliferative activity against human LAPC4 cells assessed as cell growth inhibition incubated for 96 hrs by MTS assay; format: functional, cell-based; settings: LAPC4, 96 h
VCaP = assay: Antiproliferative activity against human VCaP cells assessed as cell growth inhibition incubated for 96 hrs by MTS assay; format: functional, cell-based
RD = assay: Antiproliferative activity against human RD cells assessed as cell growth inhibition incubated for 96 hrs by MTS assay; format: functional, cell-based
Rh41 = assay: Antiproliferative activity against human Rh41 cells assessed as cell growth inhibition incubated for 96 hrs by MTS assay; format: functional, cell-based; settings: Rh41, 96 h
SNU-16 = assay: Antiproliferative activity against human SNU-16 cells assessed as cell growth inhibition incubated for 96 hrs by MTS assay; format: functional, cell-based; settings: SNU-16, 96 h
[5] = Clearance in male CD1 mouse blood at 0.5 mg/kg, iv measured after 24 hrs by LC/-MS/MS analysis; format: ADME, organism-based
Outline: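 Male CD1 mice received a single iv bolus of 0.5 mg/kg in 1% DMSO/99% plasma. Plasma was sampled at 2, 5, 15, 30 and 45 min and at 1, 2, 4, 6, 8 and 24 h, precipitated with ice-cold acetonitrile (1:5), and supernatants were run by LC/MS-MS. Parameters were estimated from plasma concentration data, with AUC by the log-linear trapezoidal rule.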

[6] = Volume of distribution at steady state in male Wistar rat plasma at 0.5 mg/kg, iv measured after 24 hrs by LC/-MS/MS analysis; format: ADME, organism-based; settings: read-out: Vdss
[7] = Synergistic antitumor activity against human LU387 cells xenografted female athymic NMRI mouse model assessed as MTD at 1 mg/kg,po administered twice daily intermittent for 2 days on/5 days off in the presence of paclitaxel relative to control; format: functional; settings: time 7 day
A2780cis = settings: Homo sapiens, dose 2.5 mg/kg, route po, time 7.0 day
LoVo = assay: Antiproliferative activity against human LoVo cells assessed as cell growth inhibition incubated for 96 hrs by crystal violet staining
A549 = assay: Antiproliferative activity against human A549 cells assessed as cell growth inhibition incubated for 96 hrs by crystal violet staining; settings: A549, 96 h
HT-29 = assay: Antiproliferative activity against human HT-29 cells assessed as cell growth inhibition incubated for 96 hrs by crystal violet staining; settings: HT-29, 96 h
CAL-33 = assay: Antiproliferative activity against human CAL-33 cells assessed as cell growth inhibition incubated for 96 hrs by crystal violet staining; settings: CAL-33, 96 h
Calu-6 = assay: Antiproliferative activity against human Calu-6 cells assessed as cell growth inhibition incubated for 96 hrs by crystal violet staining; settings: Calu-6, 96 h
SK-BR-3 = assay: Antiproliferative activity against human SK-BR-3 cells assessed as cell growth inhibition incubated for 96 hrs by crystal violet staining; settings: SK-BR-3, 96 h
NCI-H28 = assay: Antiproliferative activity against human NCI-H28 cells assessed as cell growth inhibition incubated for 96 hrs by crystal violet staining; settings: NCI-H28, 96 h
NCI-H23 = assay: Antiproliferative activity against human NCI-H23 cells assessed as cell growth inhibition incubated for 96 hrs by crystal violet staining; settings: NCI-H23, 96 h
NCI-H460 = assay: Antiproliferative activity against human NCI-H460 cells assessed as cell growth inhibition incubated for 96 hrs by crystal violet staining; settings: NCI-H460, 96 h
Malme-3M = assay: Antiproliferative activity against human Malme-3M cells assessed as cell growth inhibition incubated for 96 hrs by crystal violet staining
[8] = Antiproliferative activity against human HeLa-MaTu cells assessed as cell growth inhibition incubated for 96 hrs by crystal violet staining
RPMI-2650 = assay: Antiproliferative activity against human RPMI-2650 cells assessed as cell growth inhibition incubated for 96 hrs by crystal violet staining; settings: RPMI-2650, 96 h
MSTO-211H = assay: Antiproliferative activity against human MSTO-211H cells assessed as cell growth inhibition incubated for 96 hrs by crystal violet staining
NCI-H1155 = assay: Antiproliferative activity against human NCI-H1155 cells assessed as cell growth inhibition incubated for 96 hrs by crystal violet staining; settings: NCI-H1155, 96 h
NCI-H1299 = assay: Antiproliferative activity against human NCI-H1299 cells assessed as cell growth inhibition incubated for 96 hrs by crystal violet staining; settings: NCI-H1299, 96 h
RKO = assay: Antiproliferative activity against human TP53 mutant RKO cells assessed as cell growth inhibition incubated for 96 hrs by crystal violet staining

Sequence of Mitogen-activated protein kinase kinase kinase kinase 1 (Q92918 whole entry): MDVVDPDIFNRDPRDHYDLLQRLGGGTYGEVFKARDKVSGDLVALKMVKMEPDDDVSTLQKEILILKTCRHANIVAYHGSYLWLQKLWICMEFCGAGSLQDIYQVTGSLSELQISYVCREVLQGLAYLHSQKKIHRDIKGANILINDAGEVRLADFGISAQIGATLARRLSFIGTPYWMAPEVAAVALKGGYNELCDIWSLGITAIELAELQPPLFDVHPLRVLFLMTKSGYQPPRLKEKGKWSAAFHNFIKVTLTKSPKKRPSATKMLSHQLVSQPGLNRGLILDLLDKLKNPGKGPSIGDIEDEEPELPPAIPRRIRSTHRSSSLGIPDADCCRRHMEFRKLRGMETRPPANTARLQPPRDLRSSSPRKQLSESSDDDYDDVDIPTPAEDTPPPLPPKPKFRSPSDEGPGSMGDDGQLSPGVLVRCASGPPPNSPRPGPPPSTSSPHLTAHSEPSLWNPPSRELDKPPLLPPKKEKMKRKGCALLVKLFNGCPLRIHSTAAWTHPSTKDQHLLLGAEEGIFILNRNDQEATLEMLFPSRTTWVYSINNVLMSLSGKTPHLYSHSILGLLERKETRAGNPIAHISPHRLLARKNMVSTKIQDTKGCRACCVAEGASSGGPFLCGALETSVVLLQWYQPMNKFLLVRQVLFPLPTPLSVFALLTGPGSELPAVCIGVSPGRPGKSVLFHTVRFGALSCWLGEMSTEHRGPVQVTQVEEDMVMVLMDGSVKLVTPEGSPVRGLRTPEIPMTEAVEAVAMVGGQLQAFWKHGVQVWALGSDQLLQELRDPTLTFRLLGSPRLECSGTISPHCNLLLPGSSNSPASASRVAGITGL

SMILES: COc1cc(S(C)(=O)=O)ccc1Nc1nc2ccc(-c3ccc(NC(=O)[C@H](C)c4ccc(F)cc4)cc3)cn2n1 [BAY-1161909]
- Kd [1]: 40000 nM
- Kd [2]: 96 nM
- Kd [3]: 370 nM
- Kd (Misshapen-like kinase 1): 40000 nM
- IC50 [4]: 89 nM
- IC50 (KU-19-19): 86 nM
- IC50 (HCC70): 87 nM
- IC50 (MDA-MB-231): 110 nM
- IC50 (NCI-H647): 570 nM
- IC50 (NCI-H526): 100 nM
- IC50 (SK-MES-1): 210 nM
- IC50 (LAPC4): 130 nM
- IC50 (VCaP): > 3000 nM
- IC50 (RD): 260 nM
- IC50 (Rh41): 150 nM
- IC50 (SNU-16): 88 nM
- clearance [5]: 11.5 mL/min/kg
- Vd [6]: 2.4 L/kg
- MED [7]: 40%
- inhibition (A2780cis): Active
- IC50 (LoVo): 95 nM
- IC50 (A549): 130 nM
- IC50 (HT-29): 100 nM
- IC50 (CAL-33): 110 nM
- IC50 (Calu-6): > 3000 nM
- IC50 (SK-BR-3): > 3000 nM
- IC50 (NCI-H28): 110 nM
- IC50 (NCI-H23): 91 nM
- IC50 (NCI-H460): 110 nM
- IC50 (Malme-3M): 200 nM
- IC50 [8]: 200 nM
- IC50 (RPMI-2650): 51 nM
- IC50 (MSTO-211H): 70 nM
- IC50 (NCI-H1155): 1400 nM
- IC50 (NCI-H1299): 120 nM
- IC50 (RKO): 48 nM
